# Results gathered from unrelated publications.
# Protocols differ between the studies behind these lines. pIC50: −log10 of the molar value.
# Cell line: DU-145
# Effect on: cell growth or viability
SMILES,method,time,pIC50
O=C(O)C(c1c[nH]c2ccccc12)c1c[nH]c2ccccc12,MTT,48 h,< 4.00
COc1cccc([C@@H]2C[C@@H](C)OC(=O)c3cc4ccccn4c32)c1 (racemic),resazurin,72 h,< 4.00
COc1cc(C(=O)c2csc(-c3ccccc3)n2)cc(OC)c1OC,SRB,96 h,7.15
Cn1cc(C(c2ccc(/C=C/C(=O)O)s2)c2cn(C)c3ccccc23)c2ccccc21,MTT,48 h,4.34
COc1cccc2c1C(=O)c1c(O)c3c(c(O)c1C2=O)C[C@@](O)(C(=O)CO)C[C@@H]3O[C@H]1C[C@H](N)[C@H](O)[C@H](C)O1,WST-1,72 h,7.52
C[C@@H]1C[C@H](c2ccccc2)c2c(cc3ccccn23)C(=O)O1 (racemic),resazurin,72 h,< 4.00
C[C@H]1[C@@H](O)O[C@@H]2O[C@@]3(C)CC[C@H]4[C@H](C)CC[C@@H]1[C@@]24OO3,CCK-8,48 h,< 4.30
Cc1cc(=O)[nH]c(=O)n1Cc1cn(-c2c3ccccc3nc3ccccc23)nn1,MTT,,4.58
COC1=CC(=O)N(C(=O)[C@@H](CCC(Cl)(Cl)Cl)NC(=O)C(C)(C)C)[C@@H]1CCC(Cl)Cl,resazurin,72 h,< 4.46
FC(F)(F)c1ccc(C(c2c[nH]c3ccccc23)c2c[nH]c3ccccc23)cc1,MTT,48 h,4.33
Cc1ccc(S(=O)(=O)OCC(=O)Nc2ccc(C(=O)O)c(O)c2)cc1,,,4.12
C[C@@H]1C[C@@H](c2ccc(Br)cc2)c2c(cc3ccccn23)C(=O)O1 (racemic),resazurin,72 h,4.33
CCc1c2c(nc3ccc(OC(=O)N4CCC(N5CCCCC5)CC4)cc13)-c1cc3c(c(=O)n1C2)COC(=O)[C@]3(O)CC,SRB,72 h,5.03
COc1cc(Nc2nccc(-c3cnn4nc(OC)ccc34)n2)cc(C(F)(F)F)c1,ATP luminescence,,6.42
C[C@@H]1C[C@H](c2cccc(Cl)c2)c2c(cc3ccccn23)C(=O)O1 (racemic),resazurin,72 h,4.26
c1csc([I+]c2cccs2)c1,trypan blue,48 h,~5.46
COc1cc(OC)cc([C@H]2C[C@@H](C)OC(=O)c3cc4ccccn4c32)c1 (racemic),resazurin,72 h,4.28
O=C(O)c1ccc(C(c2c[nH]c3ccccc23)c2c[nH]c3ccccc23)cc1,MTT,48 h,< 4.00
COc1cc([C@@H]2C[C@@H](C)OC(=O)c3cc4ccccn4c32)cc(OC)c1OC (racemic),resazurin,72 h,< 4.00
Cc1ccc2c(c1)c(C(c1ccc(/C=C/C(=O)O)s1)c1cn(C(C)C)c3ccc(C)cc13)cn2C(C)C,MTT,48 h,< 4.00
C[C@@H]1C[C@@H](c2cccc(F)c2)c2c(cc3ccccn23)C(=O)O1 (racemic),resazurin,72 h,< 4.00
Cc1cccc2c(C(c3ccc(/C=C/C(=O)O)s3)c3c[nH]c4c(C)cccc34)c[nH]c12,MTT,48 h,4.19
